Laboratory results taken from ChEMBL document CHEMBL2150963, “Anthraquinones from a marine-derived Streptomyces spinoverrucosus” (J Nat Prod, 2012).
Calls of active or inactive are those of the source. No cut-off for these calls is given here.

Tests used:
C127 [1] = test: Epigenetic modulation in mouse C127 cells expressing CMV promoter assessed as induction of GFP expression at 10 uM after 24 hrs by LDR assay
[2] = Cytotoxicity against human NCI-H2887 cells after 96 hrs by Cell Titer Glo assay; format: functional, cell-based; details: NCI-H2887, 96 h
How it was run: (§1)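 Cells were grown in RPMI/L-glutamine with penicillin 1000 U/ml, streptomycin 1 mg/mL and 5% FBS, humidified, at 37 °C and 5% CO2. They were seeded in 384-well plates at 750 (Calu-3) or 500 (H2887) cells/well and left overnight. Compounds in DMSO were added at 50 μM to 1 nM final, with 0.5% DMSO final. After 96 h, CellTiter-Glo was added, plates sat 10 min at room temperature, and luminescence was normalized to DMSO-only wells.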

Calu-3 = test: Cytotoxicity against human Calu3 cells after 96 hrs by Cell Titer Glo assay; format: functional, cell-based; details: Calu-3, 96 h
How it was run: as §1

C127 [3] = test: Epigenetic modulation in mouse C127 cells expressing CMV promoter assessed as induction of GFP expression at 1 uM after 24 hrs by LDR assay

Row | Structure (SMILES) | Activity (C127 [1]) | IC50 [2] [µM] | IC50 (Calu-3) [µM] | Activity (C127 [3])
1 | Cc1cc2c(c(O)c1C(=O)CCC(C)C)C(=O)c1c(O)cccc1C2=O [GALVAQUINONE A] | Active | > 50 | > 50 | –
2 | Cc1c(O)c(CCC(C)C)c2c3c1OC(C)(C)N=C3c1cccc(O)c1C2=O | – | > 50 | > 50 | –
3 | Cc1c(O)c2c(c(O)c1C(=O)CCC(C)C)C(=O)c1c(O)cccc1C2=O [GALVAQUINONE B] | Active | 5 | 12.2 | Active
4 | Cc1cc(O)c2c(c1O)C(=O)c1cccc(O)c1C2=O [ISLANDICIN] | – | > 50 | > 50 | –
5 | Cc1c(O)c(CCC(C)C)c2c(c1O)C(=O)c1cccc(O)c1C2=O [LUPINACIDIN A] | – | 3.1 | 8.8 | –
6 | Cc1c(O)c(C(=O)CC(C)C)c2c(c1O)C(=O)c1cccc(O)c1C2=O [GALVAQUINONE C] | – | > 50 | > 50 | –
